Compound activity: PubChem BioAssay, The Scripps Research Institute Molecular Screening Center
Most compounds without a hit are left out; they make up all but 0.64% or so of the library.
HEK293 NFkB inh: inhibitors of the PMA/ionomycin-induced NF-kB reporter in HEK293 cells; HEK-293 NF-kB luciferase reporter, luminescence; inhibition, % at 3 µM; hit rate 0.21% among 62,000; AID 465;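 active = inhibition above the mean of all tested compounds plus 3 SD, cut at about 40% in these data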
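Reagent: PMA plus ionomycin mix as NF-kB-activating stimulus. Assay system: NF-kB luciferase reporter HEK-293 cells. Technique: luminescence from luciferase substrate reagent. Incubation: 1 h compound pre-incubation, 16 h PMA/ionomycin at 37 °C. Benchmarks: DMSO only as uninhibited control, 10 µM reference inhibitor as full inhibition. Repeats: tested once.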
ROCK2 blocker: inhibitors of human Rho kinase 2 | O75116 | purified ROCK2, Kinase-Glo ATP depletion luminescence | inhibition, % at 6 µM | hit rate 0.35% among 60,000 | AID 604;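 active = inhibition above the screen-wide mean inhibition plus 3 SD, cut at about 18% in these data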
JNK3 blocker: inhibitors of human JNK3 kinase; hit rate 0.61% among 60,000; inhibition, % at 8 µM; P53779; AID 746; purified JNK3 kinase activity, HTS; in the data active = inhibition above about 17%
PKA kinase inh: inhibitors of human protein kinase A; P17612; PKA Kemptide phosphorylation, Kinase-Glo ATP luminescence; inhibition, % at 6 µM; hit rate 0.1% among 65,000;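 active = inhibition above the screen-wide mean inhibition plus 3 SD, cut at about 21% in these data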
A number is an active result; n = inactive; x = no result shown.

SMILES | HEK293 NFkB inh | ROCK2 blocker | JNK3 blocker | PKA kinase inh
COc1ccc(CCNc2c(C)c(C)nc3ncnn23)cc1 | 46.3 | n | n | n
COC(=O)c1ccc(CC(=O)c2c(C)cc(O)cc2O)o1 | n | n | n | n
CC(C)c1ccccc1OCCCCCNCCO | n | n | n | n
COc1ccc(CC(=O)NCc2ccccc2)cc1S(=O)(=O)N1CCOCC1 | n | n | n | n
O=C1c2ccccc2-c2onc3ccc(NCCCn4ccnc4)c1c23 | n | n | 38 | n
N#Cc1sc2nc3c(c(-c4ccco4)c2c1N)CCCC3 | n | n | 17.4 | n
Cc1nc(SCc2cccc(F)c2)[nH]c(=O)c1C#N | n | n | n | n
Clc1ccc(COn2nnc3ccccc32)c(Cl)c1 | 45.3 | n | n | n
O=C(Nc1nncs1)c1ccc(N2C(=O)C3C4C=CC(C4)C3C2=O)cc1 (centres undefined) | n | n | 17 | n
O=C1C(C=Nc2ccccc2O)=C(O)c2ccccc21 | n | n | 35.1 | n
CCN(CC)c1ccc2cc(-c3nc4ccccc4n3C)c(=O)oc2c1 | 40 | n | n | n
Cc1c(C(=O)N2CCCCC2)sc(N)c1C#N | n | 25.5 | n | n
CC(C)COC(=O)Cn1cnc2ccc(Br)cc2c1=O | n | n | n | n
N#Cc1c(NCc2ccccc2)ccnc1NCc1cccnc1 | n | n | 75 | n
CCOc1cc(C2NC(=O)NC(C)=C2C(=O)OCc2ccccc2)ccc1O (centres undefined) | n | n | 19.2 | n
CC(CCc1ccccc1)NC(=O)CSc1nc(N)cc(N)n1 (centres undefined) | n | n | n | n
COC(=O)c1[nH]c2c(c1C)C(=O)CC(c1ccccc1)C2 (centres undefined) | 44 | n | n | n
Cc1ccc(O)c(N=CC2=C(O)c3ccccc3C2=O)c1 | n | n | n | n
COC1(OC)N=C(N)C2(C#N)C(c3ccc(F)cc3)C12C#N (centres undefined) | n | n | n | n
CCOc1ccccc1NC(=O)Cn1nnc(C(=O)NCc2ccco2)c1N | 42 | n | n | n
CC(=O)c1sc(Nc2ccccn2)nc1C | n | n | 23 | n
CN(c1ccccc1)S(=O)(=O)c1ccc(C(=O)Nc2nccs2)cc1 | n | n | n | n
O=C(CCCOc1ccccc1)Nc1ccncc1 | n | 33 | n | 30
C=CCn1c(SCn2nnc3ccccc3c2=O)nnc1C1CCCCC1 | n | n | n | n
CCOCc1cc(C2NC(=O)NC(C)=C2C(=O)OCC)ccc1OC (centres undefined) | n | n | n | n
SMILES | HEK293 NFkB inh | ROCK2 blocker | JNK3 blocker | PKA kinase inh
Cc1cc2nc(C3CCN(CC4COc5ccccc5O4)CC3)[nH]c2cc1C (centres undefined) | n | n | n | n
CCCCOc1ccc(C(=O)Nc2ccncc2)cc1 | n | n | n | n
Cc1ccc(C(=O)NCCn2cc(SCC(=O)Nc3cc(C)on3)c3ccccc32)cc1 | 46.6 | n | n | n
Cc1nc2sccn2c1-c1nc(-c2cc3ccccc3o2)cs1 | n | n | n | n
CCCOc1c(OC)cccc1C1CC(=O)Nc2cc(OC)c(OC)c(OC)c21 (centres undefined) | 97.8 | n | n | n
Cn1c(C(=O)N2CCCC(C(=O)N3CCN(C(=O)c4ccco4)CC3)C2)cc2sccc21 (centres undefined) | n | 84 | n | n
CCc1c(C)nc2ncnn2c1NCCc1ccc(OC)c(OC)c1 | n | n | n | n
COc1ccc2noc3c2c1C(=O)c1ccccc1-3 | n | n | n | n
N#Cc1c(N)nc(SCc2ccncc2)c(C#N)c1-c1cccs1 | n | n | 21 | n
CS(=O)(=O)c1ncc(Cl)c(C(=O)Nc2ccc(N3CCOCC3)cc2)n1 | n | n | n | n
CCOC(=O)C1=C(C)NC(=O)NC1c1ccc(OC)c(Cl)c1 (centres undefined) | n | n | n | n
Cn1ncc2c(NCc3ccccc3)ncnc21 | n | n | 18 | n
Cc1ccccc1-n1c(Cn2c(=O)sc3ccccc32)nnc1SCC(=O)NCC1CCCO1 (centres undefined) | n | n | n | n
CCc1cccc(NC(=O)CN(c2ccc(OC)cc2)S(=O)(=O)c2c(C)n[nH]c2C)c1 | n | n | n | n
CCN(CC)CCNC(=O)CCn1c(=S)[nH]c2cc3c(cc2c1=O)OCO3 | n | x | x | n
c1ccc(CCCNc2ncnc3nc[nH]c23)cc1 | n | n | n | 21.5
Cc1ccsc1C(=O)OCC(=O)Nc1sccc1C(N)=O | n | n | n | n
COC(=O)c1c(NC(=O)Cc2cccs2)sc(C)c1C | n | n | 18 | n
Cn1c(C(=O)N2CCCC(C(=O)O)C2)cc2sccc21 (centres undefined) | n | n | n | n
Cc1cccc(N2CCN(C(=O)COc3cc(=O)n(C)c4ccccc34)CC2C)c1 (centres undefined) | n | n | n | n
CN(C)c1ccnc(NCc2ccccc2)c1C#N | n | n | n | n
COc1ccccc1OCCC(=O)OCC(=O)Nc1ncc(Cl)cc1Cl | n | n | n | n
Cc1cccc(-n2ncc3c(NCc4cccs4)ncnc32)c1 | n | n | 22 | n
CC(C)c1nnc(NC(=O)c2c(O)c3cccc4c3n(c2=O)CCC4)s1 | 45.9 | n | n | n
Cc1cc(NC(=O)COC(=O)c2n[nH]c3ccccc23)no1 | n | n | 23.0 | n
SMILES | HEK293 NFkB inh | ROCK2 blocker | JNK3 blocker | PKA kinase inh
O=c1c2ccccc2nc(-c2ccco2)n1CCCn1ccnc1 | n | n | 18 | n
O=C1c2ccccc2C(=O)N1CSc1ncccn1 | n | n | n | n
OC(COc1ccc(C2C=CCC2)cc1)CN1CCCCC1 (centres undefined) | n | n | n | n
Cc1cc(C(F)F)n2ncc(C(=O)NCc3ccccc3C(F)(F)F)c2n1 | n | n | 19.1 | n
CCN(CC)CCNC(=O)CCCCn1c(=S)[nH]c2c([nH]c3ccc(OC)cc32)c1=O | n | 29.5 | n | n
CC1=C(C(=O)OCc2ccc3c(c2)OCO3)C(c2ccc(Cl)cc2)NC(=O)N1 (centres undefined) | 67.1 | n | n | n
COc1ccc2ncn(-c3ccccc3)c2c1 | n | n | 30 | n
CC(=O)Oc1c(Cl)c(N2CCOCC2)c(OC(C)=O)c2ccccc12 | n | n | n | n
c1ccc(CNc2ncnc3c2cnn3-c2ccccc2)cc1 | n | n | 21 | n
NC(=O)C1CCCNC1 (centres undefined) | n | n | n | n
COc1cc(C(=O)Nc2nccs2)ccc1OCc1c(C)noc1C | n | n | 21 | n
COc1cc2c(cc1NC(=O)CN(C)Cc1nc3ccccc3c(=O)[nH]1)oc1ccccc12 | n | n | n | n
O=C1C(c2ccncc2)N(CCC2=CCCCC2)C(=O)CN1C1CCCCC1 (centres undefined) | n | x | x | n
CC1CCc2nc(N)c(C#N)c(-c3ccncc3)c2C1 (centres undefined) | n | n | 17 | n
Cc1ccnc(Nc2nc(-c3c(C)nc4sccn34)cs2)c1 | n | n | 34 | n
